Screening results from PubChem.
This is a sample that favours compounds with a hit; in the whole collection about 1.7% have one here.
SKN-1 block = suppressors of acrylamide-induced Pgst-4::GFP reporter in worms, primary screen, SKN-1 inhibitor project, whole organism, uHTS, GFP/RFP fluorescence ratio, strain VP596; C. elegans VP596 Pgst-4::GFP/RFP ratio, 24 h; inhibition, % at 21.8 µM; actives 0.49% (n = 360,000); AID 624304, 2012;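 active = interference check ratio from 0.5 to 1.5 plus GFP to RFP signal ratio inhibition reaching or exceeding a fixed threshold, cut at about 30% in these data, passing the limit was not always enough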
PABP polyA inh = PABP poly(A) RNA binding inhibitors, primary screen, biochemical, fluorescence polarization, uHTS. inhibition, % at 35 µM. Polyadenylate-binding protein 1 (Homo sapiens), P11940. actives 1% (n = 290,000). AID 2014, 2009;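 note: calls also rest on retests at 20 µM and on dose response follow-up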
Target sequence (P11940 whole entry, looked up): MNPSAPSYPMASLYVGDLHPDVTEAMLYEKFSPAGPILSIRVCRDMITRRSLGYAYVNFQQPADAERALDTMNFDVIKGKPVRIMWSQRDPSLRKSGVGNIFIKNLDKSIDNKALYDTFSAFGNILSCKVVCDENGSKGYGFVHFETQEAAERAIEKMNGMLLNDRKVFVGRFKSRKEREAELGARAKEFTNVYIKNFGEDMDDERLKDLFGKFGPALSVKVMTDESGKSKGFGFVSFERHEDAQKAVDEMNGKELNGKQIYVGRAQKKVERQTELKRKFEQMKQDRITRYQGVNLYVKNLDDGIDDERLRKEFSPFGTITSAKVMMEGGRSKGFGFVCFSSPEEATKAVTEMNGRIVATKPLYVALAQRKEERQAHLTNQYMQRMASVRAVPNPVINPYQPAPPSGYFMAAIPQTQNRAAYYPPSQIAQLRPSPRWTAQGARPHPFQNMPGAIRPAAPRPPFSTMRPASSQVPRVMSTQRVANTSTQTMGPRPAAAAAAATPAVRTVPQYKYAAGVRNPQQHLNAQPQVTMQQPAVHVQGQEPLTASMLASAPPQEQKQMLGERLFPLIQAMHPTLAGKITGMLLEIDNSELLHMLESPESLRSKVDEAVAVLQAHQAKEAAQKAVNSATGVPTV
eIF4H FP inh = human eIF4H binding inhibitors, primary screen, translation initiation inhibitor project, biochemical, uHTS, fluorescence polarization; AID 2012, 2009; Eukaryotic translation initiation factor 4H (Homo sapiens), Q15056; eIF4H fluorescence polarization binding assay; actives 0.94% (n = 290,000); inhibition, % at 35 µM;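 note: calls also rest on retests at 20 µM and on dose response follow-up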
MLLE-PAM2 inh = inhibitors of PABP1 MLLE–PAM2 peptide binding, primary screen, biochemical, fluorescence polarization, FITC-PAM2, GST-MLLE | Polyadenylate-binding protein 1 (Homo sapiens), P11940 | AID 588489, 2011 | inhibition, % at 20 µM | actives 0.36% (n = 360,000); in the data active = inhibition above about 35%, passing the limit was not always enough
MT1-MMP act inh = blockers of MT1-MMP proenzyme processing, primary screen, HT1080 RFP-PRO-GFP cells, GFP/RFP fluorescence; GFP/RFP ratio fluorescence, overnight; percent of plate control window, DMSO zero; AID 651647, 2012; GFP/RFP ratio change, % at 20 µM; actives 0.061% (n = 360,000); Matrix metalloproteinase-14 (Homo sapiens), P50281;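 active = GFP/RFP ratio change of at least 30% with cell ATP level not reduced by more than half and red fluorescence within 50% of control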
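Assay system: HT1080 RFP-PRO-GFP cells. Benchmarks: DMSO vehicle wells and RFP-L50D-GFP reporter cell wells. Times: overnight cell settling, then overnight compound exposure, 37 °C, 5% CO2. Compound: 20 µM single dose, 1% DMSO. Read-out basis: GFP/RFP fluorescence ratio.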
A number is an active result; 0 = inactive; ? = inconclusive; - = not tested or not shown; + = active, no number. Unless noted, the rule behind the calls is not given here.

SMILES	SKN-1 block	PABP polyA inh	eIF4H FP inh	MLLE-PAM2 inh	MT1-MMP act inh
Clc1ccc(-c2cn3cccnc3n2)cc1Cl	42	78	71	0	0
Cc1ccc(C(=O)N/N=C/c2cn(Cc3ccccc3)c3ccccc23)cn1	0	0	0	0	0
CCn1c(CSc2nnc(-c3ccncc3)n2C)nc2cc(C(=O)O)ccc21	41	0	0	0	0
CC(=O)c1c(N2CCOCC2)nc(=S)n(-c2ccccc2)c1C	0	0	0	45.0	0
CCn1c(C)c(C(C)=O)c(N2CCN(c3ccccn3)CC2)nc1=S	0	67.2	66.2	0	0
O=C(CCNC(=O)c1ccccc1Cl)Nc1ccc(S(=O)(=O)N2CCOCC2)cc1	0	-	-	0	0
COc1ccc(N2CCN(c3oc(-c4ccco4)nc3C#N)CC2)cc1	0	0	100	0	0
NS(=O)(=O)c1ccc(CCNC(=O)CCCCCn2c(=S)[nH]c3ccc(Br)cc3c2=O)cc1	0	0	0	0	0
CCn1c(=O)c2[nH]c(Cl)nc2n(CC)c1=O	0	-	-	0	0
Cc1ccc(CN2CC(C(=O)Nc3ccc(S(=O)(=O)N4CCCCC4)cc3)CC2=O)cc1 (stereo not given)	0	0	0	0	0
Cc1ccc(C)c(OC(=O)c2cccc(S(=O)(=O)N3CCN(C)CC3)c2)c1	0	0	0	0	0
O=C(Nc1nc(-c2cccs2)cs1)c1ccco1	0	0	0	0	0
COc1ccc(C(=O)NNC(=S)NC(=O)c2cccs2)cc1	0	0	0	0	0
N#C/C(=C/c1ccc(-c2cc(C(=O)O)cc(C(=O)O)c2)o1)c1nc2ccccc2s1	-	0	?	-	-
Cc1ccc(C)c(NC(=S)NC(=O)c2cncc(Br)c2)c1	0	-	-	40	0
N#Cc1cc2c([nH]c1=S)CCCCCC2	0	0	0	38	0
CSc1ccccc1NC(=S)Nc1ccc(S(N)(=O)=O)cc1	0	0	0	36	0
N#C/C(=C\c1ccco1)c1nc2ccccc2s1	88	0	?	0	0
Cc1ccc(OCC(=O)NC(=S)Nc2cccc(NC(=O)c3ccccc3)c2)cc1	0	0	0	38	0
C=CCn1c(-c2cccc(OC)c2)n[nH]c1=S	0	82	2.5	0	0
O=C(CN1CCCC1)Nc1sc2c(c1C(=O)Nc1ccc(Br)cc1)CCC2	38	0	0	0	0
O=C(COC(=O)C1CCN(S(=O)(=O)c2ccc(Cl)c(C(F)(F)F)c2)CC1)NCC1CCCO1 (stereo not given)	0	-	-	0	0
CC(C)S(=O)(=O)C1=NSC2=NC(=O)/C(=C\c3ccc(-c4ccccc4)o3)C(=N)N21	0	0	?	0	0
COc1cccc(/C=C2/CN(C)CC3=C2OC(N)=C(C#N)C3c2cccc(OC)c2)c1 (stereo not given)	0	78	75	0	0
O=C(Cn1nc(-c2ccc(Cl)cc2)c2ccccc2c1=O)NN1CCOCC1	0	0	0	0	0
SMILES	SKN-1 block	PABP polyA inh	eIF4H FP inh	MLLE-PAM2 inh	MT1-MMP act inh
COC/C=C/C1=CC2=CC(=O)C(C)(OC(=O)c3cnc4ccccc4n3)C(=O)C2=CN1Cc1ccccc1 (stereo not given)	0	0	59	0	0
COC/C=C/C1=CC2=CC(=O)C(C)(OC(=O)c3cnc4ccccc4n3)C(=O)C2=CN1c1ccc(OC)cc1 (stereo not given)	0	-	-	0	0
O=C(C[C@H]1C[C@H](C(=O)N2CCOCC2)[C@@]2(CCC3CCCC3)c3[nH]c4cc(-c5ccco5)ccc4c3CCN2C1=O)NCCC1=CCCCC1	0	-	-	0	0
Cc1cccn2c(=O)c3cc(S(=O)(=O)c4ccc(F)cc4)c(=N)n(Cc4ccco4)c3nc12	0	65	83	0	0
O=C(c1ccsc1)N1CCCC(Nc2cccc(F)c2)C1 (stereo not given)	0	0	0	0	0
COc1cc(/C=C(\C#N)C(=O)NCC2CCCO2)ccc1O (stereo not given)	0	59	+	0	0
COc1ccc(C(=O)Nc2nc(-c3cccs3)cs2)cc1	46	0	0	0	0
CC12CC3(C)CC(C)(C1)CC(C(=O)NC(=S)NC(C)(C)C)(C2)C3	0	0	0	43	0
O=C(NC(=S)Nc1ccccc1Cl)c1cncc(Br)c1	0	0	0	43	0
O=C(O)CN1C(=O)/C(=C\c2ccc(OC(=O)c3ccco3)cc2)SC1=S	0	0	0	0	0
O=C(CN1C(=O)c2ccccc2C1=O)NC1CCC(O)CC1 (stereo not given)	0	-	-	0	0
Cc1ccc(CN(C(=O)COc2ccc(Br)cc2)C2CCS(=O)(=O)C2)o1 (stereo not given)	0	0	0	0	0
Fc1ccccc1COc1ccc2ccccc2c1CNc1nn[nH]n1	0	0	0	0	0
Cn1cc(C(=O)N/N=C/C(Br)=C\c2ccccc2)ccc1=O	0	28	57	0	0
COc1ccc2c3c(cccc13)C(=O)N(O)C2=O	0	0	0	40	0
O=C(O)c1ccc(N=Nc2c(O)ccc3ncccc23)cc1	0	45	90	0	0
CC(/C=C1\SC(=S)N(CCC(=O)Nc2ccccc2O)C1=O)=C\c1ccccc1	0	+	0	0	0
Cc1ccc(C)c(NS(=O)(=O)c2ccc3[nH]c(=O)oc3c2)c1	0	42	?	0	0
CC(c1ccccc1)N1CCc2[nH]c(=S)[nH]c(=O)c2C1 (stereo not given)	0	0	0	39	0
N#Cc1nc(-c2ccco2)oc1N1CCN(c2ccccc2)CC1	0	0	0	0	0
CC(=O)Nc1ccc(S(=O)(=O)N(C)c2ccc(OCC(=O)OCC(=O)NCc3ccco3)cc2)cc1	0	0	0	0	0
COc1cc([C@@H]2[C@H]3CNCC=C3C(C#N)=C(N)C2(C#N)C#N)ccc1OC(C)C	0	91	73	0	0
C(#CC1CCCCC1)c1ccc2c(c1)COc1c3ccccc3nn1-2	0	0	0	0	0
O=C(Nc1ccc2oc(-c3cccnc3)nc2c1)c1ccco1	0	0	0	0	0
O=C(c1ccccc1)c1ccc2nc(-c3ccco3)c(-c3ccco3)nc2c1	0	0	0	0	0
C=CCn1c(SCC(=O)c2[nH]c(C)c(C(=O)OCC)c2C)nc2scc(-c3ccc(OC)c(OC)c3)c2c1=O	0	0	0	0	0
Cc1cc(C)c2c(c1)NC(C(=O)O)C1CC=CC21 (stereo not given)	0	85.8	92.8	0	0
